Assay results of several laboratories.
ADRA2C: Alpha-2C adrenergic receptor (ADRA2C, Homo sapiens, UniProt P18825)
ATXN3: Ataxin-3 (ATXN3, Homo sapiens, UniProt P54252)

| Compound | target | effect on | action | method | concentration | inhibition [%] |
| --- | --- | --- | --- | --- | --- | --- |
| C#Cc1n[nH]c2c(-c3cn([C@@H](C)c4ccccc4)c(=O)[nH]c3=O)cc(F)cc12 | Leucine-rich repeat serine/threonine-protein kinase 2 (LRRK2, Homo sapiens, UniProt Q5S007) | enzyme activity | inhibitor | – | 0.1 µM | 3.8 |
| CCN(CC)CCCC[C@H](NC(=O)[C@H](CC(C)C)NC(=O)[C@H](C)NC(=O)[C@H](Cc1ccccc1)NC(=O)c1ccc(C(C)(C)C)cc1)C(=O)N[C@@H](CO)C(=O)OC | Nociceptin receptor (OPRL1, Homo sapiens, UniProt P41146) | ligand displacement | – | radioligand | 10 µM | 23 |
| Cn1cc(-c2cc(F)cc(N3CCn4c(cc5c4CCCC5)C3=O)c2CO)cc(Nc2ccc(N3CCN(C4COC4)CC3)cn2)c1=O | Serine/threonine-protein kinase TAO2 (TAOK2, Homo sapiens, UniProt Q9UL54) | enzyme activity | inhibitor | – | 0.1 µM | 7 |
| c1ccc(C(NCCNC(c2ccccc2)c2ccccc2)c2ccccc2)cc1 | Apelin receptor (APLNR, Homo sapiens, UniProt P35414) | cell-free assay | – | – | 10 µM | 46 |
| COCc1c(-c2cc3cc(C)cc(OC)c3s2)c2c(N)ncnn2c1CN1CCNC(=O)C1 | ADRA2C | ligand displacement | – | radioligand | 10 µM | 31 |
| COc1cc(Nc2ncc(F)c(Nc3ccc4c(n3)NC(=O)C(C)(C)O4)n2)cc(OC)c1OC | Eukaryotic translation initiation factor 2-alpha kinase 1 (EIF2AK1, Homo sapiens, UniProt Q9BQI3) | binding | – | competition with immobilised ligand | 10 µM | 38 |
| N=C(N)c1ccc2cc(OC(=O)c3ccc(N=C(N)N)cc3)ccc2c1 | ATXN3 | enzyme activity | inhibitor | – | 10 µM | 0 |
| C#Cc1n[nH]c2c(-c3cn([C@@H](C)c4ccccn4)c(=O)[nH]c3=O)cc(F)cc12 | Mitogen-activated protein kinase 14 (MAPK14, Homo sapiens, UniProt Q16539) | enzyme activity | inhibitor | – | 0.1 µM | 4 |
| C[C@H](C(=O)N[C@H]1COc2ccccc2[C@@H]1S(C)(=O)=O)c1ccc(F)cc1 | cGMP-inhibited 3',5'-cyclic phosphodiesterase 3A (PDE3A, Homo sapiens, UniProt Q14432) | cell-free assay | inhibitor | – | 10 µM | -9 |
| CCOC(=O)c1ccc(OC(=O)CCCCCNC(=N)N)cc1 | ATXN3 | enzyme activity | inhibitor | – | 10 µM | 3 |
| Cn1cc(-c2cccc(N3CCc4c(sc5c4CC(C)(C)C5)C3=O)c2CO)cc(Nc2ccncn2)c1=O | Leucine-rich repeat serine/threonine-protein kinase 2 (LRRK2, Homo sapiens, UniProt Q5S007, G2019S) | enzyme activity | inhibitor | – | 1 µM | -15 |
| O=C(Nc1cccnn1)N1CCN([C@@H]2CCOc3cc(C(F)(F)F)ccc32)CC1 | ADRA2C | cell-free assay | – | – | 20 µM | 23 |
